HSF1 activator: increases HSF-1 driven luciferase reporter signal; NIH3T3-HGL HSF-1 luciferase reporter, MG132, 8 h; 100% = twice DMSO control signal; 300,000 compounds, 1.7% hits; activation, % at 9 µM;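 active means mean replicate activation of at least 50% with a set share of replicates each reaching 50%; inconclusive means only one of those two conditions met; inactive means mean below 50% and too few replicates reaching it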;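 further: 0% = median of the neutral control wells and 100% = twice that signal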
AI-2 QS modul: modulates the Vibrio harveyi AI-2 quorum sensing system; AID 2094; Vibrio harveyi JMH597 AI-2 luminescence/OD600 ratio, 9 h; stronger effect = lower value; strain lacks LuxN and CqsS sensors; 0 = neutral-control median; 300,000 compounds, 0.4% hits; activity change, % at 7.5 µM; in the data active means activity change below about -75%, passing the limit was not always enough; inconclusive means no clear call, values can overlap the other calls;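 further: luminescence divided by OD600 gain over 9 h not by final OD600 alone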
ALR H2O2 inh: human ALR oxidase inhibition via reduced H2O2; purified ALR, DTT oxidation, H2O2 HRP-luminol luminescence; inhibition, % (no concentration beside the values); 290,000 compounds, 3.8% hits;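 active means mean replicate inhibition above about 79%, with every replicate also reaching it, limit read from the data; inconclusive means only one of the two criteria met; inactive means mean below limit and not every replicate reaching it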
Target sequence (P55789 whole entry, looked up): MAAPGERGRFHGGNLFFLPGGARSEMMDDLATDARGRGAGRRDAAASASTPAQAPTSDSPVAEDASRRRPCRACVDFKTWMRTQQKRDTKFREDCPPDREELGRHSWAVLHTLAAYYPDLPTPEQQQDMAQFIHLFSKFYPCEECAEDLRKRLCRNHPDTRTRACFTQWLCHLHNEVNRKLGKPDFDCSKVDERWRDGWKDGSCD
HSF1 inhib: HSF1 inhibition; NIH3T3-HGL HSE-luciferase, MG132-induced, luminescence 8 h; stronger effect = lower value; activity change, negative = inhibition, % at 7.5 µM (by protocol); 300,000 compounds, 0.77% hits; AID 2098;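 active means more than half of replicate wells show activity change below -50%, luminescence cut by over half; inconclusive means some wells, but at most half, below -50%; inactive means no replicate well below -50%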;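 further: luciferase reports HSF-1 transcriptional activity via heat shock element; 0% = median of DMSO wells and -100% = zero luminescence signal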
PHOSPHO1 block: PHOSPHO1 (human) inhibition; inhibition, % at 13.3 µM; Q8TCT1; AID 1565; recombinant PHOSPHO1, absorbance phosphatase assay; 290,000 compounds, 1.1% hits; in the data active means inhibition above about 60%
Target sequence (Q8TCT1 whole entry, looked up): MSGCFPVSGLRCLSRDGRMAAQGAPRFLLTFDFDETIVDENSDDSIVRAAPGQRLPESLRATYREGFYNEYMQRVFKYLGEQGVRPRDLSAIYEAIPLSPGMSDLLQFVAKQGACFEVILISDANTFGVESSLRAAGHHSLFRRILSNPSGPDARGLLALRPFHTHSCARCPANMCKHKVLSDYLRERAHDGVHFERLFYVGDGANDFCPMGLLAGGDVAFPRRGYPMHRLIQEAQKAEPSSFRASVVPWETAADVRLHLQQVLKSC
core dimer inh: HCV core protein dimerization inhibition; 300,000 compounds, 0.33% hits; AID 1899; TR-FRET GST/Flag-core106 dimerization, 1536-well; inhibition, % at 5 µM;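 active means inhibition above the mean of all tested compounds plus 3 SD, set per screening campaign, cut at about 45% in these data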
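System: GST/Flag-tagged HCV core106 proteins. Incubation: compound-protein-antibody incubation 4 h at 22.5 °C. Technique: HTRF with 340 nm excitation, 617/671 nm emission. Medium: KF-containing HEPES buffer, pH 7.45, DTT, CHAPS, BSA. Read-out: inhibition (%) from 671 over 617 nm ratio. Also added: Eu(K)-anti-GST 90 ng/mL plus XL665-anti-Flag 1 µg/mL.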
* = called active by the depositor; u = inconclusive; x = not tested or not shown. Shown are actives, neighbours in structure and some others; about 6.8% of the full set was active somewhere.

SMILES | HSF1 activator | AI-2 QS modul | ALR H2O2 inh | HSF1 inhib | PHOSPHO1 block | core dimer inh
CCN1/C(=C2/SC(=S)NC2=O)Sc2ccccc21 | 0 | 9 | 91* | -7 | -132 | -19
O=C(CCN1CCCCO1)N1CCCC(Nc2ccc(F)c(F)c2)C1 (configuration not stated) | 6 | 18 | 23 | -2 | 23 | 4
Cc1cc(NC(=O)CSc2nc(C)c(C)n2CC(C)C)no1 | x | x | 93* | x | x | x
COc1ccc(NC(=O)Cc2ccc(C)c(C)c2)cc1Cl | 18 | 7 | x | -8 | 4 | 0
O=C(c1ccccc1)N1N=C(c2ccccc2O)CC1c1ccccc1 (configuration not stated) | 28 | 5 | -1 | 9 | 28 | 14
CCOC(=O)C(=Cc1c[nH]c2ccc(S(=O)(=O)N(C)C)cc12)C(=O)OCC | 146* | 15 | 4 | 103 | 37 | 1
Cc1ccc(CSCC2Nc3ccc(C(=O)N4CCN(c5cccc(C)c5)C(C)C4)cc3NC2=O)cc1 (configuration not stated) | -6 | 13 | 14 | -3 | -8 | 71*
C=CCN1C(=O)C(CC(=O)O)S/C1=N/N=C/c1ccc(N(CC)CC)cc1 (configuration not stated) | x | x | 99* | x | x | x
CC(Nc1c([N+](=O)[O-])c(=O)oc2ccccc12)c1ccccc1 (configuration not stated) | 2 | 33 | 0 | -8 | 61* | -1
Cc1cc(C(=O)N/N=C2\CC(=O)c3ccccc32)c(C)n1-c1ccc(F)cc1 | 0 | 2 | -17 | -2 | 14 | 71*
Cc1ccccc1C(=O)N1CCC(C(=O)NC2CCCC2)CC1 | -4 | 16 | x | -3 | 35 | -6
Cc1ccc(C(=O)NC2CCCN(c3ccc(C(F)(F)F)cn3)C2)cn1 (configuration not stated) | 54* | 14 | -4 | 12 | 38 | -6
C=CCSC1=C(C#N)C(c2cccc(OC)c2)CC(=O)N1 (configuration not stated) | 51* | -2 | -9 | 8 | -4 | 0
COc1ccc(N2CCN(C(=O)c3ccccc3N(C)S(=O)(=O)c3ccccc3)CC2)cc1 | 5 | 6 | 90* | -1 | 23 | 3
Cc1ccc(S(=O)(=O)NC(=O)c2ccc(Br)o2)cc1 | 1 | 35 | 0 | -4 | -16 | -24
Cc1csc(NS(=O)(=O)c2cccc([N+](=O)[O-])c2)n1 | -8 | 18 | 6 | -2 | 32 | -1
Cc1cc(N/N=C/c2ccco2)c2ccccc2n1 | -5 | 11 | 77* | -17 | 28 | -2
CCCCCCCCS(=O)C1CCS(=O)(=O)C1 (configuration not stated) | 24 | 6 | 1 | 7 | 48 | 5
CC(C)c1ccc(NC2CCCN(C(=O)c3cccc4nccnc34)C2)cc1 (configuration not stated) | -12 | 20 | 66 | 1 | 22 | -3
C=CCc1cc(Cl)ccc1OCCOCCNC(C)(C)C | 0 | 9 | -14 | 1 | 63* | 5
O=C(CSc1cc(Cl)ccc1Cl)Nc1ccc(N2CCOCC2)cc1 | x | x | 20 | x | x | x
COC(=O)CCN1CCN(S(=O)(=O)c2ccccc2Br)CC1 | -1 | 12 | -4 | 3 | 62* | -2
COc1ccc(-c2cc(-c3cc(OC)ccc3O)[nH]n2)cc1 | 1 | 18 | 5 | 1 | 15 | -2
CCC1=NN(C(=O)C(=O)Nc2ccc(OC)cc2)C(O)(C(F)(F)F)C1 (configuration not stated) | 13 | -3 | -2 | -1 | 72* | 0
CCN(CC)c1ccc(NC(=O)c2ccc(Br)o2)c(C)c1 | 12 | 2 | 99* | -1 | 28 | -10
SMILES | HSF1 activator | AI-2 QS modul | ALR H2O2 inh | HSF1 inhib | PHOSPHO1 block | core dimer inh
COc1ccccc1Nc1nnc(SCc2nnc(-c3cc(OC)c(OC)c(OC)c3)o2)s1 | -4 | 20 | -6 | -5 | -9 | 7
Cc1ccc(NC2CCCN(C(=O)c3cccc4nccnc34)C2)cc1C (configuration not stated) | 13 | -1 | 88* | 3 | -21 | -1
CSc1ccc(C2C(C#N)=C(N)N(c3ccccc3)C3=C2C(=O)CCC3)cc1 (configuration not stated) | 58* | 10 | -5 | 22 | -13 | 26
COC(=O)c1[nH]c2ccccc2c1NC(=O)C(C)N1CCOCC1 (configuration not stated) | -8 | 8 | -2 | 0 | -4 | -6
Cc1cccc(N2CCN(C(=O)CCCCCn3c(=S)[nH]c4ccc(N5CCOCC5)cc4c3=O)CC2)c1C | -4 | 28 | -8 | -8 | 34 | 29
COc1ccc(NCc2ccc([N+](=O)[O-])s2)c(OC)c1 | x | x | 98* | x | 0 | -7
C=CCNC(=S)N(CC)c1cccc2ccccc12 | 16 | 17 | -8 | -4 | -14 | 5
COc1ccc(N(CC(=O)NC2CCCCC2)C(=O)c2ccc(C)s2)cc1OC | 71* | 29 | 2 | 20 | 36 | 1
CCOC(=O)c1ccc(N=C2NC(=O)CS2)cc1 | -12 | 19 | 98* | -5 | 19 | 11
COc1ccc(CC(=O)OCC(=O)Nc2ccc(Cl)cc2C)cc1 | x | x | -3 | x | x | x
Cc1ccc(C(=O)/C=C/c2cc(Br)cc(Br)c2O)o1 | 89* | 10 | 5 | 72 | 28 | 20
COc1cc(CCC(=O)NCCc2ccc(F)cc2)cc(OC)c1OC | 1 | 15 | -2 | 5 | 25 | 6
CCn1nc([N+](=O)[O-])c(C(C#N)c2nc3cc(C(F)(F)F)ccc3s2)c(Cl)c1=O (configuration not stated) | 64* | 28 | 98* | 57 | 12 | 3
CNC(=O)C1CC(=O)N(c2ccc(OCC(=O)N3CCCC3)cc2)C1 (configuration not stated) | 54* | 24 | 3 | 13 | 9 | -9
O=c1oc(-c2ccccc2Cl)nc2ccsc12 | 16 | -83* | 23 | 17 | -1 | 34
Cc1cc(Cl)ccc1C(=O)C1CCCN(C(=O)c2snnc2C)C1 (configuration not stated) | -3 | 17 | -7 | -2 | 27 | 0
COc1ccc(C2C(C#N)=C(N)N(N(C)C)C3=C2C(=O)CC(C)(C)C3)cc1OC (configuration not stated) | 20 | -1 | -5 | 2 | x | -5
CCN(CC)S(=O)(=O)c1cccc(NC(=O)/C=C/c2cccc([N+](=O)[O-])c2)c1 | -1 | -10 | -2 | 5 | 9 | 1
O=C(O)CC1SC(N/N=C/c2ccc(Br)cc2)NC1=O (configuration not stated) | 1 | 7 | -1 | -4 | 24 | -3
c1coc(-c2ccnc3nc(-n4cccc4)nn23)c1 | -3 | 13 | 18 | -5 | 8 | 56*
NC(=O)C(=O)N/N=C/c1c(F)c(F)c(F)c(F)c1F | -2 | 36 | 0 | -3 | -7 | 1
Cc1ccc2c(c1)cc(C(=O)NCc1ccccc1)n2C | 8 | -11 | -4 | 1 | 39 | -6
